# How the values were obtained:
# Escherichia coli [1] = test: Antibacterial activity against efflux pump lacking Escherichia coli assessed as inhibition of bacterial growth; type: functional, organism-based
# Klebsiella pneumoniae [2] = test: Antibacterial activity against multidrug resistant Klebsiella pneumoniae ATCC13883 assessed as inhibition of bacterial growth incubated for 24 hrs in MHI medium by twofold serial dilution method; type: functional
# Pseudomonas aeruginosa [3] = test: Antibacterial activity against efflux pump lacking/recombinant OM pore producing Pseudomonas aeruginosa assessed as inhibition of bacterial growth; type: functional, organism-based
# Klebsiella pneumoniae [4] = test: Antibacterial activity against multidrug resistant Klebsiella pneumoniae ATCC13883 assessed as inhibition of bacterial growth incubated for 24 hrs in M9-MOPS medium by twofold serial dilution method; type: functional
# Escherichia coli [5] = test: Antibacterial activity against Escherichia coli SQ110 DTC C2610A incubated for 24 hrs by twofold serial dilution method; type: functional
# Method in brief: (§1)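 E. coli SQDTC (TolC-deficient, single rRNA operon) carrying LZD-resistant 23S rRNA substitutions. Compounds come from 10 mM DMSO stocks and are twofold serially diluted in 96-well plates.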
# Escherichia coli [6] = test: Antibacterial activity against Escherichia coli SQ110 DTC G2032A incubated for 24 hrs by twofold serial dilution method; type: functional; method in brief: as §1
# Escherichia coli [7] = test: Antibacterial activity against wild type Escherichia coli assessed as inhibition of bacterial growth; type: functional, organism-based
# Acinetobacter baumannii [8] = test: Antibacterial activity against recombinant OM pore producing Acinetobacter baumannii assessed as inhibition of bacterial growth; type: functional, organism-based
# Escherichia coli [9] = test: Antibacterial activity against recombinant OM pore producing Escherichia coli assessed as inhibition of bacterial growth; type: functional, organism-based
# Acinetobacter baumannii [10] = test: Antibacterial activity against efflux pump lacking/recombinant OM pore producing Acinetobacter baumannii assessed as inhibition of bacterial growth; type: functional, organism-based
# Escherichia coli [11] = test: Antibacterial activity against Escherichia coli SQ110 DTC incubated for 24 hrs by twofold serial dilution method; type: functional
# Method in brief: (§2)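 MICs by twofold serial dilution in 96-well plates from 10 mM DMSO stocks. Cultures grown in the indicated media; for E. coli, A. baumannii and P. aeruginosa, inducers were 0.1% arabinose, 1% arabinose and 0.1 mM IPTG respectively.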
# Pseudomonas aeruginosa [12] = test: Antibacterial activity against multidrug resistant Pseudomonas aeruginosa BAA 2108 assessed as inhibition of bacterial growth incubated for 24 hrs in M9-MOPS medium by twofold serial dilution method; type: functional
# Escherichia coli [13] = test: Antibacterial activity against Escherichia coli SQ110 incubated for 24 hrs by twofold serial dilution method; type: functional; method in brief: as §2
# Pseudomonas aeruginosa [14] = test: Antibacterial activity against multidrug resistant Pseudomonas aeruginosa BAA 2109 assessed as inhibition of bacterial growth incubated for 24 hrs in MHI medium by twofold serial dilution method; type: functional
# Escherichia coli [15] = test: Antibacterial activity against efflux pump lacking/recombinant OM pore producing Escherichia coli incubated for 24 hrs by twofold serial dilution method; type: functional
# Method in brief: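 E. coli efflux-knockout/hyperporinated strain grown in M9 medium with 50 mM MOPS (pH 7.2) and 0.2% xylose. OM pore induced with 0.1% arabinose. Compounds come from 10 mM DMSO stocks and are twofold serially diluted in 96-well plates.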
# Pseudomonas aeruginosa [16] = test: Antibacterial activity against recombinant OM pore producing Pseudomonas aeruginosa assessed as inhibition of bacterial growth; type: functional, organism-based
# Acinetobacter baumannii [17] = test: Antibacterial activity against efflux pump lacking Acinetobacter baumannii assessed as inhibition of bacterial growth; type: functional, organism-based
# Pseudomonas aeruginosa [18] = test: Antibacterial activity against multidrug resistant Pseudomonas aeruginosa BAA 2108 assessed as inhibition of bacterial growth incubated for 24 hrs in MHI medium by twofold serial dilution method; type: functional
# Pseudomonas aeruginosa [19] = test: Antibacterial activity against efflux pump lacking/recombinant OM pore producing Pseudomonas aeruginosa incubated for 24 hrs by twofold serial dilution method; type: functional; method in brief: as §2
# Acinetobacter baumannii [20] = test: Antibacterial activity against efflux pump lacking/recombinant OM pore producing Acinetobacter baumannii incubated for 24 hrs by twofold serial dilution method; type: functional; method in brief: as §2
# Acinetobacter baumannii [21] = test: Antibacterial activity against multidrug resistant Acinetobacter baumannii AYE assessed as inhibition of bacterial growth incubated for 24 hrs in M9-MOPS medium by twofold serial dilution method; type: functional
# Acinetobacter baumannii [22] = test: Antibacterial activity against multidrug resistant Acinetobacter baumannii AYE assessed as inhibition of bacterial growth incubated for 24 hrs in MHI medium by twofold serial dilution method; type: functional
# Klebsiella aerogenes [23] = test: Antibacterial activity against multidrug resistant Klebsiella aerogenes ATCC13048 assessed as inhibition of bacterial growth incubated for 24 hrs in M9-MOPS medium by twofold serial dilution method; type: functional
# Pseudomonas aeruginosa [24] = test: Antibacterial activity against efflux pump lacking Pseudomonas aeruginosa assessed as inhibition of bacterial growth; type: functional, organism-based
# Pseudomonas aeruginosa [25] = test: Antibacterial activity against multidrug resistant Pseudomonas aeruginosa BAA 2109 assessed as inhibition of bacterial growth incubated for 24 hrs in […] medium by twofold serial dilution method; type: functional
# Escherichia coli [26] = test: Antibacterial activity against efflux pump lacking/recombinant OM pore producing Escherichia coli assessed as inhibition of bacterial growth; type: functional, organism-based
# Acinetobacter baumannii [27] = test: Antibacterial activity against multidrug resistant Acinetobacter baumannii Ab5075 assessed as inhibition of bacterial growth incubated for 24 hrs in M9-MOPS medium by twofold serial dilution method; type: functional
# Acinetobacter baumannii [28] = test: Antibacterial activity against wild type Acinetobacter baumannii assessed as inhibition of bacterial growth; type: functional, organism-based
# Klebsiella aerogenes [29] = test: Antibacterial activity against multidrug resistant Klebsiella […] assessed as inhibition of bacterial growth incubated for 24 hrs in MHI medium by twofold serial dilution method; type: functional
# Klebsiella pneumoniae [30] = test: Antibacterial activity against multidrug resistant Klebsiella pneumoniae ATCC43816 assessed as inhibition of bacterial growth incubated for 24 hrs in MHI medium by twofold serial dilution method; type: functional
# Klebsiella pneumoniae [31] = test: Antibacterial activity against multidrug resistant Klebsiella pneumoniae ATCC43816 assessed as inhibition of bacterial growth incubated for 24 hrs in M9-MOPS medium by twofold serial dilution method; type: functional
# Pseudomonas aeruginosa [32] = test: Antibacterial activity against wild type Pseudomonas aeruginosa assessed as inhibition of bacterial growth; type: functional, organism-based
# Acinetobacter baumannii [33] = test: Antibacterial activity against multidrug resistant Acinetobacter baumannii Ab5075 assessed as inhibition of bacterial growth incubated for 24 hrs in MHI medium by twofold serial dilution method; type: functional
compound,measurement,setting,value
NCc1ccc(-c2ccc(N3C[C@H](CO)OC3=O)cc2F)cc1O,IC50,Escherichia coli [1],10 µM
same,MIC,Klebsiella pneumoniae [2],> 200 µM
same,IC50,Pseudomonas aeruginosa [3],0.2 µM
same,MIC,Klebsiella pneumoniae [4],50 µM
same,MIC,Escherichia coli [5],50 µM
same,MIC,Escherichia coli [6],100 µM
same,IC50,Escherichia coli [7],66.1 µM
same,IC50,Acinetobacter baumannii [8],37.6 µM
same,IC50,Escherichia coli [9],23.3 µM
same,IC50,Acinetobacter baumannii [10],15.4 µM
same,MIC,Escherichia coli [11],25 µM
same,MIC,Pseudomonas aeruginosa [12],> 200 µM
same,MIC,Escherichia coli [13],> 100 µM
same,MIC,Pseudomonas aeruginosa [14],> 200 µM
same,MIC,Escherichia coli [15],50 µM
same,IC50,Pseudomonas aeruginosa [16],40.8 µM
same,IC50,Acinetobacter baumannii [17],15.4 µM
same,MIC,Pseudomonas aeruginosa [18],> 200 µM
same,MIC,Pseudomonas aeruginosa [19],6.25 µM
same,MIC,Acinetobacter baumannii [20],25 µM
same,MIC,Acinetobacter baumannii [21],> 200 µM
same,MIC,Acinetobacter baumannii [22],> 200 µM
same,MIC,Klebsiella aerogenes [23],12.5 µM
same,IC50,Pseudomonas aeruginosa [24],2.2 µM
same,MIC,Pseudomonas aeruginosa [25],> 200 µM
same,IC50,Escherichia coli [26],10.3 µM
same,MIC,Acinetobacter baumannii [27],> 200 µM
same,IC50,Acinetobacter baumannii [28],37.6 µM
same,MIC,Klebsiella aerogenes [29],200 µM
same,MIC,Klebsiella pneumoniae [30],> 200 µM
same,MIC,Klebsiella pneumoniae [31],100 µM
same,IC50,Pseudomonas aeruginosa [32],55.9 µM
same,MIC,Acinetobacter baumannii [33],> 200 µM

# — ChEMBL document CHEMBL5104202, “Structure-Uptake Relationship Studies of Oxazolidinones in Gram-Negative ESKAPE Pathogens” (J Med Chem, 2022)
